From ChEMBL document CHEMBL4689842, “EUbOPEN Chemogenomics Library wave 1” (2021)

System: HEK-293T
Experiment: Multiplex assay against HEK293T;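 on Population Tubulin-Different-Phenotype (%): share of the cells with healthy nuclei that show this phenotype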
Assay type: toxicity, cell-based
Details: human
Outline: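 Live cells were stained at seeding with Hoechst33342, BioTracker Green Microtubule Cytoskeleton Dye, MitoTracker Red and Annexin V Alexa Fluor 680. Following compound addition, they were imaged on a CQ1 microscope at 37°C and 5% CO2 and gated by CellPathfinder machine learning into Hoechst high-intensity objects or normal cells, with normal cells split into healthy, pyknosed or fragmented nuclei and pyknosed cells into mitotic or apoptotic. Tubulin, mitochondrial-mass and membrane-permeability phenotypes are per cents of healthy-nucleus cells.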

[1] = 12 h, 1 µM, compound concentration 1 uM, replicate 1
[2] = 12 h, 1 µM, compound concentration 1 uM, replicate 2
[3] = 12 h, 10 µM, compound concentration 10 uM, replicate 1
[4] = 12 h, 10 µM, compound concentration 10 uM, replicate 2
[5] = 24 h, 1 µM, compound concentration 1 uM, replicate 1
[6] = 24 h, 1 µM, compound concentration 1 uM, replicate 2
[7] = 24 h, 10 µM, compound concentration 10 uM, replicate 1
[8] = 24 h, 10 µM, compound concentration 10 uM, replicate 2
[9] = 48 h, 1 µM, compound concentration 1 uM, replicate 1
[10] = 48 h, 1 µM, compound concentration 1 uM, replicate 2
[11] = 48 h, 10 µM, compound concentration 10 uM, replicate 1
[12] = 48 h, 10 µM, compound concentration 10 uM, replicate 2

Compound: CC(C)(O)CNc1ncc(-c2ccnc(Nc3ccnc(Cl)c3)n2)c(CC2CC2)n1
- Population Apoptotic (%) [1]: 59%
- Population Fragmented Nuclei (%) [1]: 14%
- Population Healthy Nuclei (%) [1]: 25%
- Population Hoechst High Intensity Objects (%) [1]: 16%
- Population Membrane Permeable-Phenotype (%) [1]: 4%
- Population Mitochondria Different-Phenotype (%) [1]: 90%
- Population Mitotic Cells (%) [1]: 40%
- Population Normal (%) [1]: 83%
- Population Pyknosed Nuclei (%) [1]: 59%
- Population Tubulin-Different-Phenotype (%) [1]: 75%
- Total Cell Count [1]: 287
- Population Apoptotic (%) [2]: 17%
- Population Fragmented Nuclei (%) [2]: 9%
- Population Healthy Nuclei (%) [2]: 23%
- Population Hoechst High Intensity Objects (%) [2]: 8%
- Population Membrane Permeable-Phenotype (%) [2]: 13%
- Population Mitochondria Different-Phenotype (%) [2]: 13%
- Population Mitotic Cells (%) [2]: 82%
- Population Normal (%) [2]: 91%
- Population Pyknosed Nuclei (%) [2]: 67%
- Population Tubulin-Different-Phenotype (%) [2]: 31%
- Total Cell Count [2]: 133
- Population Apoptotic (%) [3]: 72%
- Population Fragmented Nuclei (%) [3]: 11%
- Population Healthy Nuclei (%) [3]: 5%
- Population Hoechst High Intensity Objects (%) [3]: 23%
- Population Membrane Permeable-Phenotype (%) [3]: 13%
- Population Mitochondria Different-Phenotype (%) [3]: 93%
- Population Mitotic Cells (%) [3]: 27%
- Population Normal (%) [3]: 76%
- Population Pyknosed Nuclei (%) [3]: 83%
- Population Tubulin-Different-Phenotype (%) [3]: 86%
- Total Cell Count [3]: 381
- Population Apoptotic (%) [4]: 52%
- Population Fragmented Nuclei (%) [4]: 4%
- Population Healthy Nuclei (%) [4]: 3%
- Population Hoechst High Intensity Objects (%) [4]: 14%
- Population Membrane Permeable-Phenotype (%) [4]: 28%
- Population Mitochondria Different-Phenotype (%) [4]: 85%
- Population Mitotic Cells (%) [4]: 47%
- Population Normal (%) [4]: 85%
- Population Pyknosed Nuclei (%) [4]: 91%
- Population Tubulin-Different-Phenotype (%) [4]: 42%
- Total Cell Count [4]: 213
- Population Apoptotic (%) [5]: 49%
- Population Fragmented Nuclei (%) [5]: 12%
- Population Healthy Nuclei (%) [5]: 28%
- Population Hoechst High Intensity Objects (%) [5]: 15%
- Population Membrane Permeable-Phenotype (%) [5]: 1%
- Population Mitochondria Different-Phenotype (%) [5]: 82%
- Population Mitotic Cells (%) [5]: 50%
- Population Normal (%) [5]: 84%
- Population Pyknosed Nuclei (%) [5]: 58%
- Population Tubulin-Different-Phenotype (%) [5]: 89%
- Total Cell Count [5]: 319
- Population Apoptotic (%) [6]: 27%
- Population Fragmented Nuclei (%) [6]: 9%
- Population Healthy Nuclei (%) [6]: 34%
- Population Hoechst High Intensity Objects (%) [6]: 5%
- Population Membrane Permeable-Phenotype (%) [6]: 6%
- Population Mitochondria Different-Phenotype (%) [6]: 27%
- Population Mitotic Cells (%) [6]: 72%
- Population Normal (%) [6]: 94%
- Population Pyknosed Nuclei (%) [6]: 56%
- Population Tubulin-Different-Phenotype (%) [6]: 68%
- Total Cell Count [6]: 145
- Population Apoptotic (%) [7]: 73%
- Population Fragmented Nuclei (%) [7]: 15%
- Population Healthy Nuclei (%) [7]: 3%
- Population Hoechst High Intensity Objects (%) [7]: 23%
- Population Membrane Permeable-Phenotype (%) [7]: 11%
- Population Mitochondria Different-Phenotype (%) [7]: 100%
- Population Mitotic Cells (%) [7]: 26%
- Population Normal (%) [7]: 76%
- Population Pyknosed Nuclei (%) [7]: 81%
- Population Tubulin-Different-Phenotype (%) [7]: 100%
- Total Cell Count [7]: 382
- Population Apoptotic (%) [8]: 64%
- Population Fragmented Nuclei (%) [8]: 2%
- Population Healthy Nuclei (%) [8]: 2%
- Population Hoechst High Intensity Objects (%) [8]: 16%
- Population Membrane Permeable-Phenotype (%) [8]: 40%
- Population Mitochondria Different-Phenotype (%) [8]: 80%
- Population Mitotic Cells (%) [8]: 35%
- Population Normal (%) [8]: 83%
- Population Pyknosed Nuclei (%) [8]: 94%
- Population Tubulin-Different-Phenotype (%) [8]: 40%
- Total Cell Count [8]: 208
- Population Apoptotic (%) [9]: 40%
- Population Fragmented Nuclei (%) [9]: 22%
- Population Healthy Nuclei (%) [9]: 29%
- Population Hoechst High Intensity Objects (%) [9]: 17%
- Population Membrane Permeable-Phenotype (%) [9]: 3%
- Population Mitochondria Different-Phenotype (%) [9]: 62%
- Population Mitotic Cells (%) [9]: 59%
- Population Normal (%) [9]: 82%
- Population Pyknosed Nuclei (%) [9]: 47%
- Population Tubulin-Different-Phenotype (%) [9]: 68%
- Total Cell Count [9]: 360
- Population Apoptotic (%) [10]: 25%
- Population Fragmented Nuclei (%) [10]: 5%
- Population Healthy Nuclei (%) [10]: 68%
- Population Hoechst High Intensity Objects (%) [10]: 5%
- Population Membrane Permeable-Phenotype (%) [10]: 10%
- Population Mitochondria Different-Phenotype (%) [10]: 10%
- Population Mitotic Cells (%) [10]: 75%
- Population Normal (%) [10]: 94%
- Population Pyknosed Nuclei (%) [10]: 26%
- Population Tubulin-Different-Phenotype (%) [10]: 57%
- Total Cell Count [10]: 209
- Population Apoptotic (%) [11]: 72%
- Population Fragmented Nuclei (%) [11]: 22%
- Population Healthy Nuclei (%) [11]: 1%
- Population Hoechst High Intensity Objects (%) [11]: 28%
- Population Membrane Permeable-Phenotype (%) [11]: 25%
- Population Mitochondria Different-Phenotype (%) [11]: 100%
- Population Mitotic Cells (%) [11]: 27%
- Population Normal (%) [11]: 71%
- Population Pyknosed Nuclei (%) [11]: 76%
- Population Tubulin-Different-Phenotype (%) [11]: 100%
- Total Cell Count [11]: 373
- Population Apoptotic (%) [12]: 63%
- Population Fragmented Nuclei (%) [12]: 6%
- Population Healthy Nuclei (%) [12]: 3%
- Population Hoechst High Intensity Objects (%) [12]: 16%
- Population Membrane Permeable-Phenotype (%) [12]: 0%
- Population Mitochondria Different-Phenotype (%) [12]: 71%
- Population Mitotic Cells (%) [12]: 36%
- Population Normal (%) [12]: 83%
- Population Pyknosed Nuclei (%) [12]: 89%
- Population Tubulin-Different-Phenotype (%) [12]: 71%
- Total Cell Count [12]: 212
